From ChEMBL document CHEMBL3227951, “Alkylating nucleosides 1. Synthesis and cytostatic activity of N-glycosyl(halomethyl)-1,2,3-triazoles. A new type of alkylating agent” (J Med Chem, 1979)
In brackets after ≈: the same amount, converted by molar mass. Activity calls are given as the source filed them. The calls are words filed in the database; no cut-off is given here.

Tests used:
HeLa = experiment: In vitro cytostatic activity against human HeLa cells assessed as cell growth after 72 hrs by colorimetric method; format: functional; settings: read-out: ED50 (the source's name)
In short: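 HeLa cells at 10⁵ cells/mL in Eagle's minimal medium with 10% fetal calf serum, Leighton tubes, 37 °C. Compound added 2-3 h after attachment, suspended in sterile saline with 0.05% Tween 80 (10% of final volume). Incubated 72 h at 37 °C. Growth measured as cell protein by the Oyama-Eagle colorimetric method. 6-Mercaptopurine was the positive control. ED50 in μg/mL.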

[1] = In vivo cytostatic activity against mouse Ehrlich carcinoma ascites allografted in ICR swiss mouse assessed as median survival time at 75 mg/kg, ip administered qd for 9 days beginning 24 hrs after tumor implantation relative to control; format: functional; settings: route intraperitoneal
In short: (§1)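 Female ICR Swiss mice (19-22 g) bearing Ehrlich ascites carcinoma, per NCI protocols 1100/1200; compound suspended in 0.9% NaCl with 0.5% Tween 80, given ip at 0.4 mL once daily for 9 days from 24 h post-implant. Groups of 6 treated vs 30 controls; 5-fluorouracil 20 mg/kg/injection as positive control. T/C = treated/control median survival time as percentage.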

Mus musculus [2] = experiment: In vivo cytostatic activity against mouse Ehrlich carcinoma ascites allografted in ip dosed ICR swiss mouse assessed as median survival time administered qd for 9 days beginning 24 hrs after tumor implantation; format: functional, organism-based
In short: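 Female ICR Swiss mice (19-22 g) carrying Ehrlich ascites carcinoma, following NCI protocols 1100/1200. Compound suspended in 0.9% NaCl with 0.5% Tween 80 and given ip at 0.4 mL, once daily for 9 days starting 24 h after implantation. Groups of 6 treated and 30 control mice. 5-Fluorouracil at 20 mg/kg was the positive control. T/C = median survival of treated over control, ×100.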

Mus musculus [3] = experiment: Toxicity in ICR swiss mouse allografted with mouse Ehrlich carcinoma ascites assessed as change in body weight at 75 mg/kg, ip administered qd for 9 days beginning 24 hrs after tumor implantation; format: organism-based; set-up: dose 75 mg/kg, route intraperitoneal; settings: in vivo
In short: (§2)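 Female ICR Swiss mice (19-22 g) carrying Ehrlich ascites carcinoma. Compound suspended in 0.9% NaCl with 0.5% Tween 80 and given ip at 0.4 mL, once daily for 9 days starting 24 h after implantation. Groups of 6 treated and 30 control mice. Read-out is the weight difference in grams between treated and control animals.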

P388 = experiment: In vivo cytostatic activity against mouse P388 cells allografted in mouse assessed as increase in host life span at 50 mg/kg; format: functional
[4] = In vivo cytostatic activity against mouse Ehrlich carcinoma ascites allografted in ICR swiss mouse assessed as median survival time at 100 mg/kg, ip administered qd for 9 days beginning 24 hrs after tumor implantation relative to control; format: functional; settings: route intraperitoneal; in short: as §1
Mus musculus [5] = experiment: Toxicity in ICR swiss mouse allografted with mouse Ehrlich carcinoma ascites assessed as change in body weight at 100 mg/kg, ip administered qd for 9 days beginning 24 hrs after tumor implantation; format: organism-based; set-up: dose 100 mg/kg, route intraperitoneal; settings: in vivo; in short: as §2

EC50 (HeLa) [µg/mL] | Structure (SMILES) | Activity (Mus musculus [2]) | other results
25 (≈ 55.9 µM) | CC(=O)N[C@@H]1[C@@H](OC(C)=O)[C@H](OC(C)=O)[C@@H](COC(C)=O)O[C@H]1n1nncc1CCl |  | 
37 (≈ 82.6 µM) | CC(=O)OC[C@H]1O[C@@H](n2cc(CCl)nn2)[C@H](OC(C)=O)[C@@H](OC(C)=O)[C@@H]1OC(C)=O |  | 
25 (≈ 55.8 µM) | CC(=O)OC[C@H]1O[C@@H](n2nncc2CCl)[C@H](OC(C)=O)[C@@H](OC(C)=O)[C@@H]1OC(C)=O |  | 
20 (≈ 44.8 µM) | CC(=O)N[C@@H]1[C@@H](OC(C)=O)[C@H](OC(C)=O)[C@@H](COC(C)=O)O[C@H]1n1cc(CCl)nn1 |  | 
> 100 | CC(=O)N[C@@H]1[C@@H](OC(C)=O)[C@H](OC(C)=O)[C@@H](COC(C)=O)O[C@H]1n1cc(CO)nn1 |  | 
> 100 | CC(=O)N[C@@H]1[C@@H](OC(C)=O)[C@H](OC(C)=O)[C@@H](COC(C)=O)O[C@H]1n1nnc(CO)c1CO |  | 
3 (≈ 5.13 µM) | CC(=O)OC[C@H]1O[C@@H](n2nnc(CBr)c2CBr)[C@H](OC(C)=O)[C@@H](OC(C)=O)[C@@H]1OC(C)=O | inactive | 
> 100 | CC(=O)N[C@@H]1[C@@H](OC(C)=O)[C@H](OC(C)=O)[C@@H](COC(C)=O)O[C@H]1n1nncc1CO |  | 
6 (≈ 12.1 µM) | CC(=O)OC[C@H]1O[C@@H](n2nnc(CCl)c2CCl)[C@H](OC(C)=O)[C@@H](OC(C)=O)[C@@H]1OC(C)=O |  | 
> 100 | CC(=O)OC[C@H]1O[C@@H](n2nnc(CO)c2CO)[C@H](OC(C)=O)[C@@H](OC(C)=O)[C@@H]1OC(C)=O |  | 

The next lines start with the compound.

Structure (SMILES) | EC50 (HeLa) [µg/mL] | Activity (Mus musculus [2]) | other results
CC(=O)OC[C@H]1O[C@@H](n2cc(CBr)nn2)[C@H](OC(C)=O)[C@@H](OC(C)=O)[C@@H]1OC(C)=O | 3.5 (≈ 7.11 µM) | Active | T/C [1]: 145%; Activity (Mus musculus [3]): -0.5 g; T/C (P388): 163%
CC(=O)N[C@@H]1[C@@H](OC(C)=O)[C@H](OC(C)=O)[C@@H](COC(C)=O)O[C@H]1n1cc(CBr)nn1 | 20 (≈ 40.7 µM) |  | 
CC(=O)OC[C@H]1O[C@@H](n2cc(CI)nn2)[C@H](OC(C)=O)[C@@H](OC(C)=O)[C@@H]1OC(C)=O | 2 (≈ 3.71 µM) | Active | T/C [4]: 195%; Activity (Mus musculus [5]): -1.1 g
CC(=O)OC[C@H]1O[C@@H](n2nncc2CBr)[C@H](OC(C)=O)[C@@H](OC(C)=O)[C@@H]1OC(C)=O | 4 (≈ 8.13 µM) | inactive | 
ClCc1cn(Cc2ccccc2)nn1 | 18 (≈ 86.7 µM) |  | 
BrCc1cn(Cc2ccccc2)nn1 | 2 (≈ 7.93 µM) | inactive | 
ICc1cn(Cc2ccccc2)nn1 | 2 (≈ 6.69 µM) | inactive | 
Sc1ncnc2nc[nH]c12 [MERCAPTOPURINE ANHYDROUS] | 0.1 (≈ 0.657 µM) |  | 
FCc1cn(Cc2ccccc2)nn1 | > 100 |  | 
